From ChEMBL document CHEMBL6182837, “Discovery and biological evaluation of nitrofuranyl-pyrazolopyrimidine hybrid conjugates as potent antimicrobial agents targeting Staphylococcus aureus and methicillin-resistant S. aureus” (RSC Med Chem, 2025)

Columns and labels:
[1] = system: Staphylococcus aureus; assay: Additive antibacterial activity against Staphylococcus aureus ATCC 29213 assessed as fractional inhibitory concentration index at 0.02 ug/ml incubated up to 24 hrs in presence of ciprofloxacin by checkerboard analysis; assay type: functional; settings: dose 0.02 µg/ml
Procedure, shortened: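 Checkerboard microdilution in cation-adjusted MHB, done per CLSI. The compound and partner antibiotic were dissolved in DMSO. The antibiotic was serially diluted across the plate and the compound was twofold serially diluted into the wells to make the combinations. Each well received 0.1 ml of inoculum, a 0.5 McFarland suspension (1.5 × 10^8 CFU ml−1) diluted 1:100 in MHB. Plates were incubated 24 h at 37 °C, then read with Alamar blue (0.04%). FIC index was calculated.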

[2] = C0 in male Balb/c mouse at 1 mg/kg, iv by LC-MS/MS analysis; assay type: ADME, organism-based; settings: in vivo
Procedure, shortened: (§1)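 Balb/c mice dosed 1 mg kg−1 intravenously or 30 mg kg−1 orally (2.5 mg kg−1 oral also given); plasma PK parameters derived.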

[3] = system: J774.A1; assay: Cytotoxicity against mouse J774.A1 cells up to 200 ug/ml incubated for 24 hrs by absorbance based assay
[4] = system: Staphylococcus aureus; assay: Antibacterial activity against methicillin-resistant Staphylococcus aureus ATCC 15187 infected in male Balb/c/c mouse assessed as reduction in bacterial load in kidney at 50 to 100 mg/kg measured after 24 hrs by colony counting method; assay type: functional, organism-based; settings: dose 50-100 mg/kg
Procedure, shortened: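 Mouse peritonitis model: 0.1 ml MRSA suspension (10^8 CFU ml−1) given intraperitoneally; treatment intraperitoneal at 50 or 100 mg kg−1 at 2 and 5 h post-infection, with saline and vancomycin (50 mg kg−1) controls; killed at 24 h; kidney and lung homogenates plated on Mueller–Hinton agar with 20 μg ml−1 ciprofloxacin, 24 h; CFU ml−1; unpaired t-test.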

[5] = Hemolytic activity in rabbit erythrocytes up to 200 ug/ml incubated for 4 hrs by absorbance based assay; assay type: toxicity, cell-based, Oryctolagus cuniculus; settings: erythrocyte, dose < 200 µg/ml
[6] = Volume of distribution in male Balb/c mouse at 30 mg/kg, po by LC-MS/MS analysis; assay type: ADME, organism-based; settings: in vivo; procedure, shortened: as §1
[7] = Cmax in male Balb/c mouse at 30 mg/kg, po by LC-MS/MS analysis; assay type: ADME, organism-based; settings: in vivo; procedure, shortened: as §1

CCCc1nn(C)c2c(Nc3ccc(O)cc3)nc(-c3ccc([N+](=O)[O-])o3)nc12
fractional inhibitory concentration index (FICI) [1]: 1 | C0 [2]: 552 ng/mL | Activity [3]: Non-toxic | Activity [4]: Active; Significantly Greater Effect Was Observed At 50 Mg/Kg Compared To Vancomycin | Activity [5]: Non-toxic | Vd [6]: 4.75 L/kg | Cmax [7]: 2010 ng/mL
